{"source": "ChEMBL document CHEMBL1145493", "about": "“Exposure-response analyses of tigecycline efficacy in patients with complicated skin and skin-structure infections” (Antimicrob Agents Chemother, 2007)", "key": {"Staphylococcus aureus": {"test_system": "Staphylococcus aureus", "assay": "Antibacterial activity against Staphylococcus aureus", "type": "functional", "summary_of_the_method": "(§1)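 Baseline isolates from cSSSI patients in three pooled tigecycline trials (one phase 2, two phase 3) were identified and susceptibility-tested at a central laboratory. MICs were determined by broth dilution in fresh media following Clinical and Laboratory Standards Institute guidelines.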"}, "[1]": {"assay": "AUC at 24 hrs steady state in patient with complicated skin and skin structure infection at 100 mg loading dose followed by 50 mg every 12 hrs", "type": "ADME, organism-based", "parameters": "dose 100 mg, time < 24 hr", "details": "human, plasma", "summary_of_the_method": "(§2)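 Tigecycline given i.v. for 7 to 14 days. Levels were measured by validated LC-MS/MS (LLOQ 10 ng/ml). Steady-state AUC24 was derived from a population PK model in evaluable patients pooled from three trials.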"}, "Acinetobacter baumannii": {"test_system": "Acinetobacter baumannii", "assay": "Antibacterial activity against Acinetobacter baumannii", "type": "functional", "summary_of_the_method": "as §1"}, "Enterococcus faecium": {"test_system": "Enterococcus faecium", "assay": "Antibacterial activity against Enterococcus faecium", "type": "functional", "summary_of_the_method": "(§3)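 MICs for baseline pathogens isolated from patients with complicated skin and skin-structure infections. Isolates went to a central laboratory for identification and susceptibility testing by CLSI broth dilution in fresh media.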"}, "Escherichia coli": {"test_system": "Escherichia coli", "assay": "Antibacterial activity against Escherichia coli", "type": "functional", "summary_of_the_method": "as §1"}, "Citrobacter koseri": {"test_system": "Citrobacter koseri", "assay": "Antibacterial activity against Citrobacter koseri", "type": "functional", "summary_of_the_method": "as §3"}, "Klebsiella oxytoca": {"test_system": "Klebsiella oxytoca", "assay": "Antibacterial activity against Klebsiella oxytoca", "type": "functional", "summary_of_the_method": "as §3"}, "[2]": {"assay": "AUC at 24 hrs steady state in patient with complicated skin and skin structure infection at 50 mg loading dose followed by 25 mg every 12 hrs", "type": "ADME, organism-based", "parameters": "time < 24 hr, dose 50 mg", "details": "human, plasma", "summary_of_the_method": "as §2"}, "Klebsiella pneumoniae": {"test_system": "Klebsiella pneumoniae", "assay": "Antibacterial activity against Klebsiella pneumoniae", "type": "functional", "summary_of_the_method": "as §1"}, "[3]": {"test_system": "Streptococcus intermedius", "assay": "Antibacterial activity against Streptococcus intermedius", "type": "functional", "summary_of_the_method": "as §3"}, "[4]": {"assay": "AUC (24 hrs)/MIC in patient with baseline skin pathogens at 100 mg loading dose followed by 50 mg every 12 hrs", "type": "ADME, cell-free", "details": "human, plasma", "summary_of_the_method": "(§4)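 Per-patient ratio of model-derived steady-state AUC24 to the MIC of the baseline pathogen. The AUC24 came from population PK analysis of serum LC-MS/MS levels sampled predose and at 1, 3 and 6 h. MICs were set centrally by CLSI broth dilution in fresh media on isolates taken at baseline, with i.v. dosing over 7 to 14 days.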"}, "Enterococcus faecalis": {"test_system": "Enterococcus faecalis", "assay": "Antibacterial activity against Enterococcus faecalis", "type": "functional", "summary_of_the_method": "as §3"}, "[5]": {"test_system": "Streptococcus constellatus", "assay": "Antibacterial activity against Streptococcus constellatus", "type": "functional", "summary_of_the_method": "as §3"}, "Serratia marcescens": {"test_system": "Serratia marcescens", "assay": "Antibacterial activity against Serratia marcescens", "type": "functional", "summary_of_the_method": "as §3"}, "Proteus mirabilis": {"test_system": "Proteus mirabilis", "assay": "Antibacterial activity against Proteus mirabilis", "type": "functional", "summary_of_the_method": "as §3"}, "[6]": {"test_system": "Streptococcus dysgalactiae subsp. equisimilis", "assay": "Antibacterial activity against Streptococcus equisimilis", "type": "functional", "summary_of_the_method": "as §3"}, "Enterobacter cloacae": {"test_system": "Enterobacter cloacae", "assay": "Antibacterial activity against Enterobacter cloacae", "type": "functional", "summary_of_the_method": "as §1"}, "Citrobacter freundii": {"test_system": "Citrobacter freundii", "assay": "Antibacterial activity against Citrobacter freundii", "type": "functional", "summary_of_the_method": "as §3"}, "[7]": {"assay": "AUC (24 hrs)/MIC in patient with baseline skin pathogens at 50 mg loading dose followed by 25 mg every 12 hrs", "type": "ADME, cell-free", "details": "human, plasma", "summary_of_the_method": "as §4"}, "[8]": {"test_system": "Streptococcus dysgalactiae", "assay": "Antibacterial activity against Streptococcus dysgalactiae", "type": "functional", "summary_of_the_method": "as §3"}, "Pseudomonas aeruginosa": {"test_system": "Pseudomonas aeruginosa", "assay": "Antibacterial activity against Pseudomonas aeruginosa", "type": "functional", "summary_of_the_method": "as §1"}, "[9]": {"test_system": "Acinetobacter calcoaceticus", "assay": "Antibacterial activity against Acinetobacter calcoaceticus", "type": "functional", "summary_of_the_method": "as §3"}, "[10]": {"test_system": "Acinetobacter haemolyticus", "assay": "Antibacterial activity against Acinetobacter haemolyticus", "type": "functional", "summary_of_the_method": "as §3"}, "Streptococcus pyogenes": {"test_system": "Streptococcus pyogenes", "assay": "Antibacterial activity against Streptococcus pyogenes", "type": "functional", "summary_of_the_method": "as §3"}, "Streptococcus agalactiae": {"test_system": "Streptococcus agalactiae", "assay": "Antibacterial activity against Streptococcus agalactiae", "type": "functional", "summary_of_the_method": "as §3"}, "Streptococcus anginosus": {"test_system": "Streptococcus anginosus", "assay": "Antibacterial activity against Streptococcus anginosus", "type": "functional", "summary_of_the_method": "as §3"}}}
{"compound": "CN(C)c1cc(NC(=O)CNC(C)(C)C)c(O)c2c1C[C@H]1C[C@H]3[C@H](N(C)C)C(O)=C(C(N)=O)C(=O)[C@@]3(O)C(O)=C1C2=O", "note": "[TIGECYCLINE]", "values": [{"measurement": "MIC", "setting": "Staphylococcus aureus", "value": 0.06, "unit": "µg/mL"}, {"measurement": "AUC at 24 h", "setting": "[1]", "value": 5390, "unit": "ng·h/mL"}, {"measurement": "MIC", "setting": "Acinetobacter baumannii", "value": 0.25, "unit": "µg/mL"}, {"measurement": "MIC", "setting": "Enterococcus faecium", "value": 0.06, "unit": "µg/mL"}, {"measurement": "MIC", "setting": "Escherichia coli", "value": 0.25, "unit": "µg/mL"}, {"measurement": "MIC", "setting": "Citrobacter koseri", "value": 0.5, "unit": "µg/mL"}, {"measurement": "MIC", "setting": "Klebsiella oxytoca", "value": 0.5, "unit": "µg/mL"}, {"measurement": "AUC at 24 h", "setting": "[2]", "value": 2660, "unit": "ng·h/mL"}, {"measurement": "MIC", "setting": "Klebsiella pneumoniae", "value": 0.5, "unit": "µg/mL"}, {"measurement": "MIC", "setting": "[3]", "value": 0.06, "unit": "µg/mL"}, {"measurement": "RatioAUC/MIC", "setting": "[4]", "value": 32.5}, {"measurement": "MIC", "setting": "Enterococcus faecalis", "value": 0.12, "unit": "µg/mL"}, {"measurement": "MIC", "setting": "[5]", "value": 0.12, "unit": "µg/mL"}, {"measurement": "MIC", "setting": "Serratia marcescens", "value": 1, "unit": "µg/mL"}, {"measurement": "MIC", "setting": "Proteus mirabilis", "value": 2, "unit": "µg/mL"}, {"measurement": "MIC", "setting": "[6]", "value": 0.06, "unit": "µg/mL"}, {"measurement": "MIC", "setting": "Enterobacter cloacae", "value": 1, "unit": "µg/mL"}, {"measurement": "MIC", "setting": "Citrobacter freundii", "value": 0.5, "unit": "µg/mL"}, {"measurement": "RatioAUC/MIC", "setting": "[7]", "value": 13.3}, {"measurement": "MIC", "setting": "[8]", "value": 0.12, "unit": "µg/mL"}, {"measurement": "MIC", "setting": "Pseudomonas aeruginosa", "value": 8, "unit": "µg/mL"}, {"measurement": "MIC", "setting": "[9]", "value": 0.25, "unit": "µg/mL"}, {"measurement": "MIC", "setting": "[10]", "value": 0.5, "unit": "µg/mL"}, {"measurement": "MIC", "setting": "Streptococcus pyogenes", "value": 0.06, "unit": "µg/mL"}, {"measurement": "MIC", "setting": "Streptococcus agalactiae", "value": 0.06, "unit": "µg/mL"}, {"measurement": "MIC", "setting": "Streptococcus anginosus", "value": 0.06, "unit": "µg/mL"}]}
